Key:
Beta-secretase 1 [1] = target: T1, Beta-secretase 1 (Homo sapiens, UniProt P56817); assay: Inhibition of human BACE1 (1 to 460 residues) expressed in baculovirus expression system at 10 uM using Rh-EVNLDAEFK-quencher as substrate after 90 mins by FRET assay
Method in brief: (§1)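 FRET kit assay, manufacturer's protocol with small modifications. Compounds were taken from DMSO stocks and diluted in assay buffer (50 mM sodium acetate, pH 4.5). Substrate and compound were mixed, then enzyme (1 U/mL) was added to start the reaction. After about 90 min at room temperature, 2.5 M sodium acetate stop solution was added. Read-out was fluorescence at Ex 545/Em 585 nm. Triplicate wells, 3–4 independent experiments, mean ± SEM; OM99 served as reference inhibitor.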

Beta-secretase 1 [2] = target: T1, Beta-secretase 1; assay: Inhibition of human BACE1 (1 to 460 residues) expressed in baculovirus expression system at 50 uM using Rh-EVNLDAEFK-quencher as substrate after 90 mins by FRET assay; method in brief: as §1
Beta-secretase 1 [3] = target: T1, Beta-secretase 1; assay: Inhibition of human BACE1 (1 to 460 residues) expressed in baculovirus expression system using Rh-EVNLDAEFK-quencher as substrate after 90 mins by FRET assay
Method in brief: as §1, with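 “added.” for “added. Read-out was fluorescence at Ex 545/Em 585 nm.”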

T1 sequence (P56817 whole entry, the tested form may be a part): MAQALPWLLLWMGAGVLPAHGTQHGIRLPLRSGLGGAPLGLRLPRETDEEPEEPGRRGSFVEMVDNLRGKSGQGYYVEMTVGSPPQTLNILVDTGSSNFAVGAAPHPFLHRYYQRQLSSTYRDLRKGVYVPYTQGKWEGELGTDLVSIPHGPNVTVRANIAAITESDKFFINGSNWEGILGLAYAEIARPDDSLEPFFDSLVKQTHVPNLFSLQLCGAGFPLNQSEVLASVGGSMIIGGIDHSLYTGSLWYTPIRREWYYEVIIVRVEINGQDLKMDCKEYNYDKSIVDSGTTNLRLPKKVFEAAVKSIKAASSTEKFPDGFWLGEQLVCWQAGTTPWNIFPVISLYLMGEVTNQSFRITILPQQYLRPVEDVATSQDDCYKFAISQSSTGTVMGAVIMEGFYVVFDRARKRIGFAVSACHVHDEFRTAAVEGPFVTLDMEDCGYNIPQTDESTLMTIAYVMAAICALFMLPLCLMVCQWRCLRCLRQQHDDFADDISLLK

SMILES | inhibition (Beta-secretase 1 [1]) [%] | inhibition (Beta-secretase 1 [2]) [%] | IC50 (Beta-secretase 1 [3]) [µM]
CC(C)(C)Nc1c(-c2ccc(OCCCN3C(=O)c4ccccc4C3=O)cc2)nc2ccc(Br)cn12 | 7.87 | 34.3 | –
COc1cc(-c2nc3ccc(Br)cn3c2NC(C)(C)C)ccc1OCCCN1C(=O)c2ccccc2C1=O | 33.2 | 48.7 | –
COc1cc(-c2nc3ccc(Cl)cn3c2NC2CCCCC2)ccc1OCCCN1C(=O)c2ccccc2C1=O | 26.9 | 88.1 | 14.9
COc1cc(-c2nc3ccccn3c2NC2CCCCC2)ccc1OCCCN1C(=O)c2ccccc2C1=O | 29.3 | 69.5 | –
CC(C)(C)Nc1c(-c2ccc(OCCCN3C(=O)c4ccccc4C3=O)cc2)nc2ccc(Cl)cn12 | 17.7 | 33 | –
Cc1cccn2c(NC3CCCCC3)c(-c3ccc(OCCCN4C(=O)c5ccccc5C4=O)cc3)nc12 | 44.4 | 69.4 | –
COc1cc(-c2nc3ccc(Cl)cn3c2NC(C)(C)C)ccc1OCCCN1C(=O)c2ccccc2C1=O | 19.4 | 37.9 | –
Cc1ccc2nc(-c3ccc(OCCCN4C(=O)c5ccccc5C4=O)cc3)c(NC3CCCCC3)n2c1 | 37.6 | 63.7 | 29.4
O=C1c2ccccc2C(=O)N1CCCOc1ccc(-c2nc3ccc(Br)cn3c2NC2CCCCC2)cc1 | 32.2 | 45.3 | –
Cc1cccc2nc(-c3ccc(OCCCN4C(=O)c5ccccc5C4=O)cc3)c(NC3CCCCC3)n12 | 61.5 | 87.9 | 5.93

Second part, the molecule after the results:

inhibition (Beta-secretase 1 [1]) [%] | inhibition (Beta-secretase 1 [2]) [%] | IC50 (Beta-secretase 1 [3]) [µM] | SMILES
< 10 | < 10 | – | O=C1c2ccccc2C(=O)N1CCCOc1ccc(-c2nc3ccccn3c2NC2CCCCC2)cc1
24.2 | 18.3 | – | Cc1ccn2c(NC(C)(C)C)c(-c3ccc(OCCCN4C(=O)c5ccccc5C4=O)cc3)nc2c1
36.7 | 43.2 | – | COc1cc(-c2nc3ccc(Br)cn3c2NC2CCCCC2)ccc1OCCCN1C(=O)c2ccccc2C1=O
11.5 | 19.6 | – | O=C1c2ccccc2C(=O)N1CCCOc1ccc(-c2nc3ccc(Cl)cn3c2NC2CCCCC2)cc1
61.3 | 100 | 2.84 | Cc1ccn2c(NC3CCCCC3)c(-c3ccc(OCCCN4C(=O)c5ccccc5C4=O)cc3)nc2c1
